From ChEMBL document CHEMBL6071141, “In vitro and in vivo evaluation of Bombesin-MMAE conjugates for targeted tumour therapy” (Eur J Med Chem, 2024)

Assays:
[1] = Cytotoxicity against human PC-3 cells assessed as inhibition of cell growth incubated for 72 hrs by CellTiter 96 aqueous assay; format: toxicity, cell-based
Method in brief: (§1)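 PC-3 or MDA-MB-231 cells were treated the day after seeding with serial dilutions, from 2000 nM for conjugates and 100 nM for MMAE, for 72 h. Then the assay was stopped, or run 72 h more after a medium change (single) or re-treatment (double). Controls got 0.05 % DMSO. Read-out was MTS absorbance at 490 nm after 90 min. IC50 by non-linear regression; ≥2 experiments, triplicates.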

[2] = Cytotoxicity against human cells MDA-MB-231 assessed as inhibition of cell growth incubated for 72 hrs by CellTiter 96 aqueous assay; format: toxicity, cell-based; settings: MDA-MB-231 cells; method in brief: as §1
[3] = Cytotoxicity against human PC-3 cells assessed as inhibition of cell growth incubated with compound for 72 hrs followed by further incubated for 72 hrs (single treatment) by CellTiter 96 aqueous assay; format: toxicity, cell-based; method in brief: as §1
[4] = Cytotoxicity against human PC-3 cells assessed as inhibition of cell growth incubated for 72 hrs and followed by treated with compound continued incubation for further 72 hrs (double treatment) after retreatment of compound by CellTiter 96 aqueous assay; format: toxicity, cell-based; method in brief: as §1
[5] = Cytotoxicity against human MDA-MB-231 cells assessed as inhibition of cell growth incubated with compound for 72 hrs followed by further incubated for 72 hrs (single treatment) by CellTiter 96 aqueous assay; format: toxicity, cell-based; method in brief: as §1
[6] = Cytotoxicity against human MDA-MB-231 cells assessed as inhibition of cell growth incubated for 72 hrs and followed by treated with compound continued incubation for further 72 hrs (double treatment) after retreatment of compound by CellTiter 96 aqueous assay; format: toxicity, cell-based; method in brief: as §1
[7] = target: T1, Gastrin-releasing peptide receptor (Homo sapiens, UniProt P30550); assay: Displacement of 125 I- [Tyr4] from bombesin receptor 2 in human PC-3 cells assessed as inhibition by radioligand displacement assay; format: cell-based
T1 sequence (P30550 whole entry): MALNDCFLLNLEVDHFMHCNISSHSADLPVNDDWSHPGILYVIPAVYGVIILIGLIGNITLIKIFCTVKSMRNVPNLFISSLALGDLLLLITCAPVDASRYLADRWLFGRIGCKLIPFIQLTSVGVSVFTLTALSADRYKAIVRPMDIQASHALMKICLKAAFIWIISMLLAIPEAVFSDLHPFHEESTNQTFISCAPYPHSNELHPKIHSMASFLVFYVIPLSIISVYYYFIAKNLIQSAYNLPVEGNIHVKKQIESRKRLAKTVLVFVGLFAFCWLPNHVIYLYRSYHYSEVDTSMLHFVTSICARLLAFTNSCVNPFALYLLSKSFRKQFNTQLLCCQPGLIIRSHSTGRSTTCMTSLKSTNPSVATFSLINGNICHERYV
Method in brief: (§2)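 Competition binding on membrane preparations from PC-3 or MDA-MB-231 cells against ¹²⁵I-[Tyr⁴]-bombesin, with conjugates at 10 μM–10 pM. IC50 was taken as the concentration giving 50 % inhibition of tracer binding.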

[8] = target: T1, Gastrin-releasing peptide receptor; assay: Displacement of 125 I- [Tyr4] from bombesin receptor 2 in human MDA-MB-231 cells assessed as inhibition by radioligand displacement assay; format: cell-based; method in brief: as §2
[9] = Metabolic stability in mouse plasma assessed as half life at 5 uM measured upto 24 hrs by LC-HRMS analysis; format: ADME, cell-free
Method in brief: (§3)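 Conjugates at 5 μM were incubated in human or mouse plasma at 37 °C, in duplicate. Samples were taken at t0, 0.25, 0.5, 1, 2, 4 and 24 h and quenched with 1 % formic acid in MeCN (2× volume). After centrifugation (14000 rpm, 4 °C), supernatants were diluted 1:1 with water and analysed by LC-HRMS.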

[10] = Toxicity in mouse xenografted with human PC-3 cells assessed as body weight loss at 1 mg/kg, ip administered relative to control; format: organism-based; settings: in vivo, 2 mg/kg, in the assay text read “2 mg/kg” for “1 mg/kg”
Method in brief: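 Toxicity in mice bearing subcutaneous PC-3 tumours after a single i.p. dose 9 days post-inoculation. Free drug at 1 mg/kg, conjugates at 2 mg/kg MMAE-content, in 5 % DMSO in water; solvent controls; eight per group. Body weight followed periodically. Endpoint at 20 % weight loss; behaviour (activity, coat, stool, paleness) also scored.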

[11] = system: PC-3; assay: Antitumor activity against human PC-3 cells xenografted in mouse assessed as reduction in tumour volume relative to control; format: functional; set-up: scale not given: the % may be the effect or the level left
Method in brief: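 Acute study in mice bearing subcutaneous PC-3 tumours. Single i.p. dose (0.1 mL) 9 days after inoculation, at a mean tumour volume of 62 mm³. Eight per group, randomized. Conjugates at 2 mg/kg MMAE-content, free MMAE at 1 mg/kg, in 5 % DMSO in water; solvent controls. Calliper volume V = ab²×π/6. Sacrifice at 20 % weight loss or 2000 mm³.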

[12] = Biodistribution in mouse xenografted with human PC-3 cells assessed as tumour environment incubated for 24 hrs by LC-HRMS; format: ADME, organism-based, Neoplasm; settings: in vivo
Method in brief: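 Mice bearing PC-3 xenografts received a single 2 mg/kg i.p. dose. Blood, tumour, liver, kidneys, heart, lungs and pancreas were collected at 1, 6 and 24 h and pooled per group. Tissues were homogenised in water (1:2 w/v) and centrifuged. Released MMAE was measured by LC-HRMS and expressed as %ID/g (n = 3).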

[13] = Toxicity in mouse xenografted with human PC-3 cells assessed as skin rash at 0.5 mg/kg, ip administered upto 23 days; settings: in vivo, 552 h
[14] = system: PC-3; assay: Antitumor activity against human PC-3 cells xenografted with mouse assessed as median survival days at 2 mg/kg, ip (reference value: 33 days)
[15] = Metabolic stability in human plasma assessed as half life at 5 uM measured upto 24 hrs by LC-HRMS analysis; format: ADME, cell-free; method in brief: as §3
[16] = Displacement of 125 I- [Tyr4] from bombesin receptor 1 (unknown origin) assessed as inhibition by radioligand competitive binding assay; set-up: species or system Homo sapiens
[17] = target: T1, Gastrin-releasing peptide receptor; assay: Displacement of 125 I- [Tyr4] from bombesin receptor 2 (unknown origin) assessed as inhibition by radioligand competitive binding assay
[18] = target: T2, Bombesin receptor subtype-3 (Homo sapiens, UniProt P32247); assay: Displacement of 125 I- [Tyr4] from bombesin receptor 3 (unknown origin) assessed as inhibition by radioligand competitive binding assay
T2 sequence (P32247 whole entry): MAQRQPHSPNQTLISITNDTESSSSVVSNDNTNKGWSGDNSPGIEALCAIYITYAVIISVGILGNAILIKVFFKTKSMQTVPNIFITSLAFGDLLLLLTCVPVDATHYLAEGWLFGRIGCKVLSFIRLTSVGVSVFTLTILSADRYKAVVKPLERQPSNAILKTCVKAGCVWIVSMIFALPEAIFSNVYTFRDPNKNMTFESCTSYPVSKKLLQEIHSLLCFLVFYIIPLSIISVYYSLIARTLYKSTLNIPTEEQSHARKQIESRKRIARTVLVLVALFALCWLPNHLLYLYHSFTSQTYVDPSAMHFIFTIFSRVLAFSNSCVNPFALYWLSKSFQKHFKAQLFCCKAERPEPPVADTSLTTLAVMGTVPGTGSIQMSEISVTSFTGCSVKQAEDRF

half-life at 5 µM [9] [h]	half-life at 5 µM [15] [h]	IC50 [16] [nM]	IC50 [17] [nM]	IC50 [18] [nM]	Structure (SMILES)	IC50 at 72 h [1] [nM]	IC50 at 72 h [2] [nM]	IC50 at 144 h [3] [nM]	IC50 at 144 h [4] [nM]	IC50 at 144 h [5] [nM]	IC50 at 144 h [6] [nM]	IC50 [7] [nM]	IC50 [8] [nM]	Activity [10] [%]	Activity [11] [%]	Drug uptake [12]	Activity [13]	Survival [14] [days]
0.12	8.2	–	–	–	CC[C@H](C)[C@@H]([C@@H](CC(=O)N1CCC[C@H]1[C@H](OC)[C@@H](C)C(=O)N[C@H](C)[C@@H](O)c1ccccc1)OC)N(C)C(=O)[C@@H](NC(=O)[C@H](C(C)C)N(C)C(=O)OCc1ccc(NC(=O)[C@H](CCCNC(N)=O)NC(=O)[C@@H](NC(=O)CCCCCN2C(=O)CC(SC[C@H](NC(C)=O)C(=O)N[C@H](Cc3ccccc3)C(=O)N[C@@H](CCC(N)=O)C(=O)N[C@@H](Cc3c[nH]c4ccccc34)C(=O)N[C@@H](C)C(=O)N[C@H](C(=O)NCC(=O)N[C@@H](Cc3c[nH]cn3)C(=O)N[C@@H](CC(C)C)[C@@H](O)CC(=O)N[C@@H](CC(C)C)C(N)=O)C(C)C)C2=O)C(C)C)cc1)C(C)C (some centres not stated)	718	888	101	92.1	202	155	–	–	–	–	–	–	–
≥ 5	≥ 5	> 10000	20.5	> 1000	CC(=O)N[C@@H](CS)C(=O)N[C@H](Cc1ccccc1)C(=O)N[C@@H](CCC(N)=O)C(=O)N[C@@H](Cc1c[nH]c2ccccc12)C(=O)N[C@@H](C)C(=O)N[C@H](C(=O)NCC(=O)N[C@@H](Cc1c[nH]cn1)C(=O)N[C@@H](CC(C)C)[C@@H](O)CC(=O)N[C@@H](CC(C)C)C(N)=O)C(C)C	–	–	–	–	–	–	–	–	–	–	–	–	–

Structure (SMILES)	half-life at 5 µM [9] [h]	half-life at 5 µM [15] [h]	IC50 [16] [nM]	IC50 [17] [nM]	IC50 [18] [nM]	IC50 at 72 h [1] [nM]	IC50 at 72 h [2] [nM]	IC50 at 144 h [3] [nM]	IC50 at 144 h [4] [nM]	IC50 at 144 h [5] [nM]	IC50 at 144 h [6] [nM]	IC50 [7] [nM]	IC50 [8] [nM]	Activity [10] [%]	Activity [11] [%]	Drug uptake [12]	Activity [13]	Survival [14] [days]
CC[C@H](C)[C@@H]([C@@H](CC(=O)N1CCC[C@H]1[C@H](OC)[C@@H](C)C(=O)N[C@H](C)[C@@H](O)c1ccccc1)OC)N(C)C(=O)[C@@H](NC(=O)[C@H](C(C)C)N(C)C(=O)OCc1ccc(NC(=O)[C@H](CCCNC(N)=O)NC(=O)CNC(=O)[C@@H](CCC(=O)O)NC(=O)CCCCCN2C(=O)CC(SC[C@H](NC(C)=O)C(=O)NCCOCCOCCOCCOCCC(=O)N[C@H](Cc3ccccc3)C(=O)N[C@@H](CCC(N)=O)C(=O)N[C@@H](CC3=CNC4C=CC=CC34)C(=O)N[C@@H](C)C(=O)N[C@H](C(=O)NCC(=O)N[C@@H](Cc3c[nH]cn3)C(=O)N[C@@H](CC(C)C)[C@@H](O)CC(=O)N[C@@H](CC(C)C)C(N)=O)C(C)C)C2=O)cc1)C(C)C (some centres not stated)	7.2	–	–	–	–	428	885	110	83.5	164	131	68.3	72.9	< 20	26.3	Active	Toxic	42
